Active and inactive are the calls of the source. The calls are words filed in the database; no cut-off is given here.
Tests used:
[1] = test system: Mus musculus; experiment: Neurotoxicity in ip dosed CF1 albino mouse after 4 hrs by rotarod test; assay type: toxicity, organism-based; details: in vivo
Method in brief: (§1)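 CF-1 mice given 30, 100 or 300 mg/kg ip in 0.5% methylcellulose/water, examined at 0.5 and 4 h. Rotorod test: neurotoxicity is the inability to keep equilibrium on the rod for a given time. Value is the minimum dose giving motor impairment; a dash means none at 300 mg/kg.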

[2] = test system: Mus musculus; experiment: Anticonvulsant activity in ip dosed CF1 albino mouse assessed as inhibition of maximal electroshock-induced electrical stimulus after 2 hrs; assay type: functional
Method in brief: (§2)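 Male CF-1 mice injected intraperitoneally at 30, 100 and 300 mg/kg, suspended in 0.5% methylcellulose/water. MES or subcutaneous pentylenetetrazole challenge at 0.5 and 4 h; selected compounds also at 1 or 2 h.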

[3] = test system: Mus musculus; experiment: Anticonvulsant activity in ip dosed CF1 albino mouse assessed as inhibition of subcutaneous pentylenetetrazole-induced electrical stimulus after 4 hrs; assay type: functional; method in brief: as §2
[4] = test system: Mus musculus; experiment: Neurotoxicity in ip dosed CF1 albino mouse after 0.5 hr by rotarod test; assay type: toxicity, organism-based; details: in vivo; method in brief: as §1
[5] = test system: Mus musculus; experiment: Anticonvulsant activity in ip dosed CF1 albino mouse assessed as inhibition of maximal electroshock-induced electrical stimulus at 300 mg/kg after 0.5 hr; assay type: functional, organism-based; design: dose 300 mg/kg; method in brief: as §2
[6] = test system: Mus musculus; experiment: Anticonvulsant activity in ip dosed CF1 albino mouse assessed as inhibition of maximal electroshock-induced electrical stimulus after 4 hrs; assay type: functional; method in brief: as §2
[7] = test system: Mus musculus; experiment: Anticonvulsant activity in ip dosed CF1 albino mouse assessed as inhibition of subcutaneous pentylenetetrazole-induced electrical stimulus after 0.5 hr; assay type: functional; method in brief: as §2
[8] = Lipophilicity, log kw of compound by RP-HPLC; assay type: physicochemical
Method in brief: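 RP-HPLC on a C18 end-capped column at room temperature, with UV detection at 214 nm and uracil as the unretained marker. Capacity factor k = (tr − t0)/t0, from the mean of three measurement sets. log k extrapolated to 100% water (log k = log kw − Sφ) to give log kw.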

[9] = test system: Mus musculus; experiment: Anticonvulsant activity in ip dosed CF1 albino mouse assessed as inhibition of subcutaneous pentylenetetrazole-induced electrical stimulus at 300 mg/kg after 4 hrs; assay type: functional, organism-based; design: dose 300 mg/kg; method in brief: as §2
[10] = test system: Mus musculus; experiment: Anticonvulsant activity in ip dosed CF1 albino mouse assessed as inhibition of maximal electroshock-induced electrical stimulus after 1 hr; assay type: functional; method in brief: as §2
[11] = test system: Mus musculus; experiment: Neurotoxicity in ip dosed CF1 albino mouse at 300 mg/kg after 4 hrs by rotarod test; assay type: toxicity, organism-based; design: dose 300 mg/kg, route intraperitoneal; details: in vivo; method in brief: as §1
[12] = test system: Mus musculus; experiment: Anticonvulsant activity in ip dosed CF1 albino mouse assessed as inhibition of maximal electroshock-induced electrical stimulus after 0.5 hr; assay type: functional; method in brief: as §2
[13] = test system: Rattus norvegicus; experiment: Anticonvulsant activity in Sprague-Dawley rat assessed as protection against seizure at 30 mg/kg, po after 0.5 hr by maximal electroshock test; assay type: functional
Method in brief: (§3)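 Male Sprague–Dawley rats; compound suspended in 0.5% methylcellulose/water and given orally at a fixed 30 mg/kg, four rats per time point. MES test run at 0.25, 0.5, 1, 2 and 4 h after dosing, with motor impairment checked in parallel. Read-out: number of rats of four protected.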

[14] = test system: Rattus norvegicus; experiment: Anticonvulsant activity in Sprague-Dawley rat assessed as protection against seizure at 30 mg/kg, po after 1 hr by maximal electroshock test; assay type: functional; method in brief: as §3
[15] = Neurotoxicity in po dosed Sprague-Dawley rat after 2 hrs by rotarod test; assay type: toxicity, organism-based; details: in vivo
[16] = test system: Rattus norvegicus; experiment: Anticonvulsant activity in Sprague-Dawley rat assessed as protection against seizure at 30 mg/kg, po after 4 hrs by maximal electroshock test; assay type: functional; method in brief: as §3
[17] = test system: Mus musculus; experiment: Anticonvulsant activity in ip dosed CF1 albino mouse assessed as inhibition of subcutaneous pentylenetetrazole-induced electrical stimulus at 300 mg/kg after 0.5 hr; assay type: functional, organism-based; design: dose 300 mg/kg; method in brief: as §2
[18] = test system: Mus musculus; experiment: Anticonvulsant activity in ip dosed CF1 albino mouse assessed as inhibition of maximal electroshock-induced electrical stimulus at 300 mg/kg after 4 hrs; assay type: functional, organism-based; design: dose 300 mg/kg; method in brief: as §2
[19] = test system: Rattus norvegicus; experiment: Antiepileptic activity in pilocarpine-induced status prevention in Sprague-Dawley rat assessed as weight change in post first stage 3 seizure at 450 mg/kg after 24 hrs; assay type: functional
Method in brief: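 Pilocarpine-induced status prevention in rats. Compound given ip at time zero (65 or 450 mg/kg), followed by a challenge dose of pilocarpine. Seizure severity scored on the Racine scale. Average weight change (g, ±SEM) recorded for protected and non-protected rats.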

[20] = test system: Rattus norvegicus; experiment: Anticonvulsant activity in Sprague-Dawley rat assessed as protection against seizure at 30 mg/kg, po after 0.25 hr by maximal electroshock test; assay type: functional; method in brief: as §3
[21] = test system: Rattus norvegicus; experiment: Anticonvulsant activity in Sprague-Dawley rat assessed as protection against seizure at 50 mg/kg, po after 4 hrs by subcutaneous pentylenetetrazole test; assay type: functional
Method in brief: (§4)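 Male Sprague–Dawley rats dosed orally at 50 mg/kg as a 0.5% methylcellulose/water suspension, four animals per time point. Convulsant given subcutaneously at 0.25, 0.5, 1, 2 and 4 h after dosing; rotorod motor impairment assessed in parallel. Read-out: number of rats of four protected.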

[22] = test system: Rattus norvegicus; experiment: Anticonvulsant activity in Sprague-Dawley rat assessed as protection against seizure at 50 mg/kg, po after 2 hrs by subcutaneous pentylenetetrazole test; assay type: functional, organism-based; design: dose 50 mg/kg; method in brief: as §4
[23] = test system: Rattus norvegicus; experiment: Neurotoxicity in po dosed Sprague-Dawley rat at 50 mg/kg by rotarod test; assay type: toxicity, organism-based; design: dose 50 mg/kg, route oral; details: in vivo; method in brief: as §4
[24] = test system: Rattus norvegicus; experiment: Anticonvulsant activity in Sprague-Dawley rat assessed as protection against seizure at 30 mg/kg, po after 2 hrs by maximal electroshock test; assay type: functional; method in brief: as §3
[25] = test system: Rattus norvegicus; experiment: Anticonvulsant activity in Sprague-Dawley rat assessed as protection against seizure at 50 mg/kg, po after 0.5 hr by subcutaneous pentylenetetrazole test; assay type: functional; method in brief: as §4
[26] = test system: Mus musculus; experiment: Neurotoxicity in ip dosed CF1 albino mouse at 300 mg/kg after 0.5 hr by rotarod test; assay type: toxicity, organism-based; design: dose 300 mg/kg, route intraperitoneal; details: in vivo; method in brief: as §1
[27] = test system: Rattus norvegicus; experiment: Anticonvulsant activity in Sprague-Dawley rat assessed as protection against seizure rat at 50 mg/kg, po after 0.25 hr by subcutaneous pentylenetetrazole test; assay type: functional; method in brief: as §4
[28] = test system: Rattus norvegicus; experiment: Anticonvulsant activity in Sprague-Dawley rat assessed as protection against seizure at 50 mg/kg, po after 1 hr by subcutaneous pentylenetetrazole test; assay type: functional, organism-based; design: dose 50 mg/kg; method in brief: as §4
[29] = species on record: Rattus norvegicus; experiment: Anticonvulsant activity in rat assessed as inhibition of maximal electroshock-induced electrical stimulus; assay type: functional
[30] = species on record: Rattus norvegicus; experiment: Protective index, ratio of TD50 for rat by rotarod test to ED50 for rat by MES test; assay type: functional

For `CCC1(CC)CC(=O)N(Nc2ccc(Cl)cc2)C1=O`, the Activity [1] was 300 mg/kg, the Activity [2] was 100 mg/kg and the Activity [3] was 300 mg/kg. The Activity [4] was 300 mg/kg, the Activity [5] was “inactive” and the Activity [6] was 300 mg/kg. For the same molecule, the Activity [7] was 100 mg/kg and the “log K” value [8] was 2.314.

In the case of `CCC1(CC)CC(=O)N(Nc2ccc(Cl)cc2Cl)C1=O`, the Activity [9] is reported as “inactive”, the Activity [10] is reported as 100 mg/kg and the Activity [4] is reported as 100 mg/kg. The Activity [6] was 300 mg/kg, the Activity [7] was 100 mg/kg and the Activity [11] was “Not Active”. The Activity [12] was 300 mg/kg and the “log K” value [8] was 2.552.

In the case of `O=C1NC(=O)C(c2ccccc2)(c2ccccc2)N1` [PHENYTOIN], the Activity [1] is reported as 100 mg/kg, the Activity [13] is reported as “Active” and the Activity [14] is reported as “inactive”. It also gave an Activity [4] of 100 mg/kg, a TD50 at 2 h [15] greater than 500 mg/kg and an Activity [7] of 30 mg/kg. For the same molecule, the Activity [12] was 30 mg/kg and the Activity [16] was “inactive”.

For `Cc1ccc(NN2C(=O)C3CCCCC3C2=O)cc1` (configuration not stated), the Activity [17] was “inactive”, the Activity [18] was “inactive” and the Activity [9] was “inactive”. For the same molecule, the Activity [4] was 300 mg/kg, the Activity [5] was “inactive” and the Activity [19] was 10.2 g. The Activity [11] was “Not Active” and the “log K” value [8] was 2.028.

For `O=C1C2CCCCC2C(=O)N1Nc1ccccc1` (configuration not stated), the Activity [20] was “inactive”, the Activity [13] was 25% and the Activity [21] was “inactive”. The Activity [14] was “inactive”, the Activity [18] was “inactive” and the Activity [9] was “inactive”. For the same molecule, the Activity [22] was “inactive”, the Activity [23] was “Non-toxic” and the Activity [24] was “inactive”. The Activity [25] was “inactive”, the Activity [7] was 300 mg/kg and the Activity [11] was “Not Active”. The Activity [26] was “Not Active”, the Activity [27] was 25% and the Activity [12] was 300 mg/kg. For the same molecule, the Activity [28] was “inactive”, the “log K” value [8] was 1.937 and the Activity [16] was “inactive”.

For `O=C1CC2(CCCC2)C(=O)N1Nc1ccccc1`, the ED50 [29] was 76.3 mg/kg and the “Ratio TD50/ED50” value [30] was 3.44.

— ChEMBL document CHEMBL1157190, “Design, synthesis, and anticonvulsant activity of N-phenylamino derivatives of 3,3-dialkyl-pyrrolidine-2,5-diones and hexahydro-isoindole-1,3-diones” (Bioorg Med Chem, 2008)
